Drawing on ChEMBL document CHEMBL4513216, “Probing the Open Global Health Chemical Diversity Library for Multistage-Active Starting Points for Next-Generation Antimalarials” (ACS Infect Dis, 2020), this text covers cytotoxicity for 97 molecules.

The nature of the series: Toxicity liver stage against HepG2, at 10uM. Format: cell-based. Details: test concentration 10 uM, cell line HepG2-A16-CD81EGFP. As to conditions: human, HepG2-A16-CD81EGFP cells; read-out: INHIBITION
A digest of the protocol:
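Uninfected HepG2-A16-CD81EGFP cells, 3 × 10^3 per well, 1536-well, plated on prespotted compound at 10 μM final, parasite-free screening media added to match infected plates; puromycin 10 μM positive, DMSO 0.5% negative; run in parallel with 48 h PbLuc assay at 37 °C, 5% CO2; viability by CellTiter-Glo luminescence, normalized to controls.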
As for `Cc1cccc(CC2CCCN(C(=O)Cc3csc(C)n3)C2)n1` (configuration not stated), the cytotoxicity at 10 µM was -26.5%.

Turning to `CC(C)C[C@H](N)c1nnc(SCC(N)=O)o1`, the cytotoxicity at 10 µM was found to be 4.95%.

Take `CCC(CC)N(Cc1cc(=O)n(C)c(=O)n1C)C1CC1`: the cytotoxicity at 10 µM came to 15.8%.

As for `COc1cccc(CNC2CCSC2)c1OC` (configuration not stated), the cytotoxicity at 10 µM was 2.25%.

As for `CCOc1ncnc2c1CCN(Cc1csc(C)n1)CC2`, the cytotoxicity at 10 µM was -68.1%.

Consider `Nc1nccc(NCc2cc3n(n2)CCCN(C2CCCCC2)C3)n1`, for which the cytotoxicity at 10 µM is -16%.

For the molecule `COc1ccc(F)c(CN2CCCC(c3cc(O)nc(C)n3)C2)c1` (configuration not stated), the cytotoxicity at 10 µM came out at 7.3%.

Turning to `CC(c1cccnc1)N1CCN(CCCC#N)CC1` (configuration not stated), the cytotoxicity at 10 µM was 10.3%.

With `COCCN1C[C@@H](C)[C@@]2(COCCN(C(=O)c3ccncc3)C2)C1`, the cytotoxicity at 10 µM turned out to be 5.71%.

On to `Cc1nc(C2CCCN(C(=O)c3cnc(C)s3)C2)no1` (configuration not stated), for which the cytotoxicity at 10 µM worked out at 4.31%.

Take `CC1N(C)C(=O)COC12CCN(C(=O)CCc1ccccc1)CC2` (configuration not stated): the cytotoxicity at 10 µM amounted to 0.227%.

Regarding `COc1ccc(C(=O)N2CCC3(CC2)c2ccccc2[C@@H](N)[C@@H]3O)cc1`, the cytotoxicity at 10 µM is -3.34%.

Regarding `CCCOC1CCCN(C(=O)c2[nH]nc(C)c2Br)C1` (configuration not stated), the cytotoxicity at 10 µM is 0.595%.

As for `COCCN1CCCC2(CCN(c3nc(C)nc4c3CCC4)C2)C1=O` (configuration not stated), the cytotoxicity at 10 µM is -11.4%.

With `Cc1cc(C)c2c(c1)C(CC(=O)O)C(=O)N2` (configuration not stated), the cytotoxicity at 10 µM is 7.16%.

On to `Fc1ccc(N2CCOC3(COCCN(c4ncccn4)C3)C2)cc1` (configuration not stated), for which the cytotoxicity at 10 µM was -95.4%.

Take `c1ccn(Cc2nnc3n2CCCN(Cc2ccoc2)C3)c1`: the cytotoxicity at 10 µM is 0.993%.

For `COc1cccc(-c2c[nH]c(C)n2)c1F`, the cytotoxicity at 10 µM was -3.29%.

As to `O=C(c1ccnc(C2CCNCC2)c1)N1CCCC1`, the cytotoxicity at 10 µM worked out at 3.69%.

Turning to `CCc1c(C(=O)N2CCN(c3cnccn3)CC2)cnn1C(C)(C)C`, the cytotoxicity at 10 µM is -13%.

For the molecule `CN1CCCN(C(=O)NCc2cc(Br)cs2)CC1`, the cytotoxicity at 10 µM is -16.7%.

`COCC1c2c(cnn2CC2CC2)CCN1Cc1ccc(C)o1` (configuration not stated): the cytotoxicity at 10 µM is -0.201%.

On to `CC1CCCN(C(=O)c2ccc(N(C)Cc3cnn(C)c3)nc2)C1` (configuration not stated), for which the cytotoxicity at 10 µM was 2.22%.

As for `Cc1ccsc1CN1CCC2(CC1)CC(OCc1cccnc1)CO2` (configuration not stated), the cytotoxicity at 10 µM came to 3.45%.

`CCc1nc(C)ncc1C(=O)N1CC(=O)N(C)c2ccccc21`: the cytotoxicity at 10 µM was determined as 6.62%.

As for `COCCOCCNC(=O)C(C)Oc1ccccc1C(F)(F)F` (configuration not stated), the cytotoxicity at 10 µM was determined as 0.295%.

On to `O=C(c1cccnc1-c1ccc2c(c1)OCCO2)N1CCCC1`, for which the cytotoxicity at 10 µM stood at 3.82%.

In the case of `CO[C@H]1CC[C@H]2[C@H]1OCCN2C(=O)C1=CCCC1`, the cytotoxicity at 10 µM is -131%.

In the case of `CSc1cc2c(cc1NC(=O)NCc1ccncc1)OCCO2`, the cytotoxicity at 10 µM was 7.55%.

Take `CC(C)c1nnc(CN2CCC3(CC2)Nc2ccccc2NC3=O)o1`: the cytotoxicity at 10 µM is -1.48%.

Take `CC(C)c1ccc(C(C)N2CCCN(C(N)=O)CC2)cc1` (configuration not stated): the cytotoxicity at 10 µM was -4.24%.

As for `CN1CCCN(C(=O)c2nc3sccn3c2-c2ncc[nH]2)CC1`, the cytotoxicity at 10 µM is -4.34%.

Regarding `CCS(=O)(=O)N1CC(=O)N(CCCc2ccccc2)CC(O)C1` (configuration not stated), the cytotoxicity at 10 µM is -5.64%.

As to `O=C1NCCCCC1NC(=O)C1(c2cccc(C(F)(F)F)c2)CC1` (configuration not stated), the cytotoxicity at 10 µM was -5.67%.

On to `NC(=O)CN1CCC2(CC1)CC(=O)c1ccc3ccccc3c1O2`, for which the cytotoxicity at 10 µM stood at 1.76%.

Take `Cc1csc(N2CCCN(C(=O)C3(C#N)CCCCC3)CC2)n1`: the cytotoxicity at 10 µM is -2.45%.

In the case of `c1ncn(Cc2cnc3n2CCN(Cc2ccsc2)CC3)n1`, the cytotoxicity at 10 µM was 6.2%.

`O=C(c1ccccc1-c1ccccc1)N1C[C@@H]2CNC[C@]2(C(=O)O)C1`: the cytotoxicity at 10 µM is -0.265%.

As for `CC(C)c1ccc(-n2cc(O)c(C(=O)O)n2)cc1`, the cytotoxicity at 10 µM was -42.4%.

Take `O=C(C1CCC2(CCN(c3ncccn3)CC2)CO1)N1CCCC1` (configuration not stated): the cytotoxicity at 10 µM amounted to 5.59%.

As to `COCCC(=O)N1C[C@H]2CN(Cc3cccc(C)n3)C(=O)[C@H]2C1`, the cytotoxicity at 10 µM is 4.4%.

As for `COc1nn(C)cc1C(=O)N1CCC(c2ccccc2)C1` (configuration not stated), the cytotoxicity at 10 µM is -2.18%.

Consider `COCCn1cc(NCc2cccc3cn[nH]c23)cn1`, for which the cytotoxicity at 10 µM is -3.31%.

Consider `Cc1nn(C)c(C)c1C1CCCN1CC(=O)Nc1cccnc1` (configuration not stated), for which the cytotoxicity at 10 µM was -31.7%.

Consider `CNC(=O)c1cccc(NC(=O)Cn2nc(-c3cccs3)oc2=O)c1`, for which the cytotoxicity at 10 µM is -8.28%.

Regarding `C[S+]([O-])c1ccc(CNc2ccc(F)cc2OC(F)F)cc1` (configuration not stated), the cytotoxicity at 10 µM was found to be 0.752%.

As to `CN(C)C(=O)CC1CC2(CCNCC2)c2cc(F)ccc21` (configuration not stated), the cytotoxicity at 10 µM is 6.54%.

Regarding `CC1CCN(CC2CCCN(C(=O)Nc3ccccn3)C2)CC1` (configuration not stated), the cytotoxicity at 10 µM is -9.85%.

In the case of `CC(=O)NCCC1CCCCN1C(=O)c1cccc(CCC(C)(C)O)c1` (configuration not stated), the cytotoxicity at 10 µM was found to be 4.13%.

As to `Cc1ccc(N2CCO[C@H]3CN(Cc4nccs4)C[C@H]32)nn1`, the cytotoxicity at 10 µM was -94.7%.

For the molecule `CC(Cn1cccn1)NS(=O)(=O)Cc1ccccc1` (configuration not stated), the cytotoxicity at 10 µM was 6.8%.

For `Cc1noc(C)c1CN1C[C@H](OCC2CCN(C)CC2)[C@H]2COC[C@H]21`, the cytotoxicity at 10 µM is -4.49%.

Regarding `O=C(NCC1CCOCC1)[C@@H]1CC[C@@H]2[C@@H](CCN2Cc2ccncc2)O1`, the cytotoxicity at 10 µM turned out to be 4.85%.

On to `O=C(Cc1cccc(Cl)c1)Nc1cnccc1SCCCO`, for which the cytotoxicity at 10 µM was -7.04%.

Consider `CCCc1nc(NC2(COC)CCCC2)c2cnn(C)c2n1`, for which the cytotoxicity at 10 µM was -1.43%.

Take `CC(C)Cc1cc(CC2(NCc3ccccc3Cl)COC2)no1`: the cytotoxicity at 10 µM was -7.55%.

In the case of `O=C(NCc1ccc(-c2ccn[nH]2)cc1)N1CCC(N2CCCC2)C1` (configuration not stated), the cytotoxicity at 10 µM is -8.35%.

Regarding `Cc1ccc(NCCCNc2nccc(-c3cn(C)nc3C)n2)nc1`, the cytotoxicity at 10 µM was found to be 14.5%.

As to `CCOCCCn1c(NC(=O)c2scnc2C)nc2ccccc21`, the cytotoxicity at 10 µM was determined as 5.9%.

For the molecule `CCC(C)NS(=O)(=O)c1ccc(C(=O)N(C)C2(C#N)CCC2)cc1` (configuration not stated), the cytotoxicity at 10 µM stood at 16.1%.

As to `CC(C)Cc1cc(C(=O)N2CCC[C@H]2C(=O)N2CCOCC2)on1`, the cytotoxicity at 10 µM was 6.07%.

With `O=C(NCc1cccnc1)N1CCn2c(Cn3cccn3)cnc2C1`, the cytotoxicity at 10 µM is -71.1%.

In the case of `O=C(Cn1nc2c(cc1=O)CSCC2)NC(Cc1ccccc1)C(=O)O` (configuration not stated), the cytotoxicity at 10 µM was -10.1%.

Take `Cc1cc(S(=O)(=O)NC(=O)CCc2cccnc2)c(C)s1`: the cytotoxicity at 10 µM was 8.28%.

Regarding `COCC(c1ccccn1)N(C)C(=O)c1cc(-c2ccccc2O)n[nH]1` (configuration not stated), the cytotoxicity at 10 µM was -1.84%.

Regarding `COc1cccc2c1OCC(C(=O)NCc1nc3c(s1)CCCC3)C2` (configuration not stated), the cytotoxicity at 10 µM was -43.3%.

As to `Cc1nn(CC(C)C)c(N(C)C)c1CNCc1ccnn1C`, the cytotoxicity at 10 µM was -22.3%.

`Cc1cnn(CC(C)NCc2nc(-c3cccs3)no2)c1` (configuration not stated): the cytotoxicity at 10 µM was -7.64%.

For `CCN(CC)C(=O)C1CCCN(CC(=O)Nc2c(C)nn(CC)c2C)C1` (configuration not stated), the cytotoxicity at 10 µM is 2.13%.

`COc1nc2cc(C)ccc2cc1CN(C)Cc1cc(C)[nH]n1`: the cytotoxicity at 10 µM stood at 4.3%.

As to `CS(=O)(=O)N1CCC(C(=O)NCCCn2cc(Cl)cn2)CC1`, the cytotoxicity at 10 µM was -8.97%.

`Cc1cc(CC(=O)N2CCCC2c2nc(C(C)C)no2)on1` (configuration not stated): the cytotoxicity at 10 µM is -25.9%.

For `CN(CC(=O)Nc1cnn(-c2ccccc2S(C)(=O)=O)c1)C1CC1`, the cytotoxicity at 10 µM turned out to be 0.315%.

For `COCCOc1ccc(NC(=O)N(CCO)C2CC2)cn1`, the cytotoxicity at 10 µM was -2.77%.

For the molecule `CO[C@@H]1CCC[C@@H](N(C)C(=O)c2cn3cc(C)ccc3n2)[C@H]1O`, the cytotoxicity at 10 µM turned out to be 0.829%.

As to `O=C(c1ccccn1)N1CCc2ncnc(N3CCOCC3)c2CC1`, the cytotoxicity at 10 µM amounted to 0.661%.

Take `CN(CC1(CO)CCC1)c1nc2c(c(=O)[nH]1)Cc1ccccc1OC2`: the cytotoxicity at 10 µM is -17.2%.

Consider `CO[C@@H]1CN(c2ccccc2)S(=O)(=O)[C@@]12CCN(S(C)(=O)=O)C2`, for which the cytotoxicity at 10 µM came to 2.21%.

On to `CC(CNC(=O)N1CCN(c2ncccn2)CC1)Cc1cccs1` (configuration not stated), for which the cytotoxicity at 10 µM was -7.9%.

As to `Cc1nc(CN2CCC3(C2)CN(Cc2ccco2)C3)cs1`, the cytotoxicity at 10 µM was -106%.

Regarding `CCSc1nsc(NC(=O)COc2ccc3c(c2)OCO3)n1`, the cytotoxicity at 10 µM is 2.03%.

Regarding `Cc1cc(N(C)C)nc(C2(C)CCCN2CC(N)=O)n1` (configuration not stated), the cytotoxicity at 10 µM was -2.8%.

Regarding `CCN1CCOCC2(C1)CN(C(=O)c1c(C)noc1C)CCO2` (configuration not stated), the cytotoxicity at 10 µM was determined as 13.8%.

In the case of `O=C(NC1CCS(=O)(=O)C1)c1cn(C2CC2)c(=O)c2ccccc12` (configuration not stated), the cytotoxicity at 10 µM is -5.65%.

Take `CC(=O)NCCCC(=O)NC(C)c1nnc2n1CCC2` (configuration not stated): the cytotoxicity at 10 µM was -10.3%.

With `CC(C)CN1CCN(C(=O)c2ccncc2F)Cc2cccnc21`, the cytotoxicity at 10 µM is 1.71%.

With `Cc1ccccc1CN(CCN(C)C)Cc1ccc(S(C)(=O)=O)cc1`, the cytotoxicity at 10 µM was 6.3%.

With `CC(C)n1cc(CN2CCCN(C(=O)C3(C)CCOCC3)CC2)cn1`, the cytotoxicity at 10 µM was -48.2%.

Take `Cc1cccc(C)c1OCCNC(=O)CNC(=O)C1CCCC1`: the cytotoxicity at 10 µM was -122%.

For `c1cnc(N2CCC3(CCN(CC4CC4)CC3)CC2)nc1`, the cytotoxicity at 10 µM was 0.77%.

As for `c1ccc(Cn2cccn2)c(CNCC2CNc3ccnn3C2)c1` (configuration not stated), the cytotoxicity at 10 µM was -10.7%.

For the molecule `N#Cc1cccnc1N[C@@H]1c2ccccc2C[C@@H]1O`, the cytotoxicity at 10 µM was 2.28%.

With `CCc1nnc2ccc(N3CCN(S(=O)(=O)c4ccc(C)s4)CC3)nn12`, the cytotoxicity at 10 µM came to 1.5%.

Take `CN1C(=O)CC2(CCNCC2)c2ccccc21`: the cytotoxicity at 10 µM is -3.92%.

In the case of `CCn1ncc(CN(C)C(=O)c2ccn(C)n2)c1C`, the cytotoxicity at 10 µM was 6.5%.

In the case of `CC(C)C[C@@H](CO)n1cc(-c2cncnc2)nn1`, the cytotoxicity at 10 µM is -0.268%.

For `Cc1nc(CN2Cc3cn(C)nc3C(COCC3CC3)C2)cs1` (configuration not stated), the cytotoxicity at 10 µM was -68.9%.
